Laboratory results as given in the RNAGym collection of RNA variant scans (doi:10.1126/science.aae0568).
Variants at the floor of the assay were thinned out.

B1: tRNA (parent)
chain: GUUCCGUUGGCGUAAUGGUAACGCGUCUCCCUCCUAAGGAGAAGACUGCGGGUUCGAGUCCCGUACGGAACG

Variants of: B1
Assay: yeast fitness relative to wild type (ratio to wild type); higher = fitter; tRNA-Arg(CCU), competitive growth, 37 C, YPD
Method in brief: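 Start and end populations of a pooled competition were compared by 100-nucleotide paired-end sequencing of gene amplicons. The Saccharomyces cerevisiae strains carried tRNA-Arg(CCU) gene variants at the native genomic locus, synthesised with a 3% per-site mutation rate at 69 sites, and competed in YPD at 37°C for 24 hours in six parallel replicates. Darwinian fitness relative to wild type was based on the change in genotype frequencies. Genotypes required ≥ 100 starting reads, and estimates < 0.5 were set to 0.5.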

Variant	yeast fitness
U3G C33A G52A	0.651
U3G A15G C24G G50A C55U C61U A65U	≤ 0.5
U3G A36C A45C G58A G68C A70U	≤ 0.5
U3G C33U A37C A65C	≤ 0.5
U3G G17C C62U	≤ 0.5
U3C U28C C33U A45U	0.528
U3G G18A C30G G41U C49G	≤ 0.5
U3C U13A C31U G41A C66A	≤ 0.5
U3G A14U A15U A20C C33G A40U C61G	0.543
U3G A21G G38C C49U A69C	≤ 0.5
U3G G6C C30U C33G A36C A40U	≤ 0.5
U3G C5U U32A C33U	0.595
U3G A36G A43G	0.735
U3G C5U U32C G41C C49U U59G	≤ 0.5
U3C U8C A14G U28G A36U C46U U47C C61U	0.553
U3G G17A C24A C34A C46G	≤ 0.5
U3G A14U G48C C49U C61A	≤ 0.5
U3C U8A U13C	≤ 0.5
U3G C27A A65U	≤ 0.5
U3G C60U	0.66
U3G C60G	0.577
U3C U7A U28G A43U G56C A57U G67A	≤ 0.5
U3G C11A U13C C33A A42U C55A	≤ 0.5
U3G C11U A43U A57U C66A	≤ 0.5

Variant	yeast fitness
U3C U7A G9C G17C G48A A69U	≤ 0.5
U3G C4A A40U U54C	≤ 0.5
U3G C27A C61A C62U	≤ 0.5
U3G A69U	0.924
U3G C27G U35C	≤ 0.5
U3C U26G C33A C61U	≤ 0.5
U3G A43G C55A	0.536
U3C U16G U19A A43C A57U	≤ 0.5
U3G C46U G68C	0.607
U3G C31A	0.747
U3G C31G	0.874
U3G G17C C29U A37G C61U A70C	0.512
U3G C5A A20G A70U	≤ 0.5
U3G G18A A69U	≤ 0.5
U3G C5U C62A	≤ 0.5
U3G C4A G12A C29A C30G C62A A69C	≤ 0.5
U3G U8A G18C C29G A36C	≤ 0.5
U3G G41A	0.748
U3G A43U	1.08
U3G G6A A14G C55G A65G	≤ 0.5
U3G C22A G25C C33U A69C	0.507
U3G G12A	0.682
U3C U13C U16A A45G C61A U64C	≤ 0.5
U3C G56C	0.67

Variant	yeast fitness
U3G A43U U53C U54A A57C A65C	≤ 0.5
U3C U8C A57C	≤ 0.5
U3G U8C A45G	0.702
U3G C29A U35G G51A	≤ 0.5
U3C U26C G44C U54A A69C	≤ 0.5
U3G C49G	0.809
U3G C49A	0.655
U3C U13C G51C	≤ 0.5
U3G C4U A14U A15U A20C C33G A40U C61G	0.577
U3G C22G C29A	≤ 0.5
U3C U54A C62U	≤ 0.5
U3G C4A A40U	0.547
U3G A45G C49G	0.633
U3G C11A C34G A45C	≤ 0.5
U3G A15U U35C	≤ 0.5
U3G C5U G23C C34G C55G A70C	≤ 0.5
U3G A14C A42U G44C	0.578
U3G G12A C27A C29G U53A C60A A69C	≤ 0.5
U3G C11A G52A C66G G68C	≤ 0.5
U3G G67C	0.825
U3G U16C G39C A45C C49G	≤ 0.5
U3G A20C G44C U47C C61U	≤ 0.5
U3G C5G U19C	≤ 0.5
U3G U13C C33A A42U C55A	0.585

Variant	yeast fitness
U3G U8A C24A A70G	≤ 0.5
U3G G18A G25A C29A	≤ 0.5
U3G A20C A21G	0.798
U3C U8C A14G U28G A36U C46U C61U	0.549
U3G A21G C62U	0.538
U3G A20G A45G	0.75
U3C U7C U19A G23A C29G A45U C60G C61U A69G	≤ 0.5
U3G A70U	0.831
U3C U13C U16A A42G C49G U54C G63C A70U	0.532
U3C U16G C30U C33U U47C	≤ 0.5
U3G C5U U26A G38A C55A C66U	0.568
U3C G67C	0.783
U3C G67U	0.839
U3G G39A A40G	≤ 0.5
U3G G17C C61A	0.61
U3G C4U A15G C24G C55U	≤ 0.5
U3G C24U C31U C61U	0.57
U3G C30G A40G	0.836
U3C U13A C31U G41A C61G	≤ 0.5
U3C U13A A45C G48A U64C	0.57
U3G C4G G6C C29A A36C G52C	≤ 0.5
U3C U7A A20G C31U A57C G67C	≤ 0.5
U3G G25A	0.768
U3C U59A	0.846

Variant	yeast fitness
U3C U59G	0.71
U3G C4A C11G C31G	0.533
U3G U8C C33U U54C C66A	≤ 0.5
U3G C49U G58A	0.901
U3G C31G A43C G52A	0.595
U3C G68C	0.845
U3C G68A	0.866
U3C G63A A70U	0.655
U3G A37C A40G U47C	≤ 0.5
U3G U7C A40U	0.502
U3G C46G G52C	≤ 0.5
U3C U32G A37G	≤ 0.5
U3G A65G	1.1
U3G A14G G39C	≤ 0.5
U3G U13A U16A C62U U64A	≤ 0.5
U3G A20C A65U	0.589
U3C U13A A40C	≤ 0.5
U3G C4G G6C C29A A36C G52C G56A	≤ 0.5
U3G G6A A14G G38C G41C C62G	≤ 0.5
U3G A15G C24G G50A	0.539
U3G G12C A70C	0.545
U3C U13G C24U	0.559
U3G A15G G23A	≤ 0.5
U3G C27U	0.798

Variant	yeast fitness
U3G G18A G41A A45U	≤ 0.5
U3G A37U	0.683
U3C U13C U28G U54A C62A	≤ 0.5
U3G A21C C46U	0.505
U3G C30U G48C	0.593
U3C U8G	0.581
U3G C4A A40U A57G C62U	≤ 0.5
U3G A14U C29U A37G	≤ 0.5
U3C U19A	1.03
U3C U19C	0.929
U3C U8G U32A C33G C62U	≤ 0.5
U3C U28A C34U G41C G51A U53A U59C A70U	≤ 0.5
U3G C24U C31U G50U A69U	0.56
U3C U19A A43G	0.677
U3G C5U G6A A65U	≤ 0.5
U3G C5U U26A G68A	≤ 0.5
U3C U13G A70G	0.698
U3C U28A C55G	≤ 0.5
U3G A45C U54C A69U	0.793
U3G U13G A14C G39C G41A C60G C61U C62G A65U	0.543
U3G U7A G9A U28C A40U	≤ 0.5
U3C U13C C24U G52A G56A	≤ 0.5
U3C U35G A57C A70C	≤ 0.5
U3C U19C A20G	0.663

Variant	yeast fitness
U3C U16G A21C G25C A37C A40U	≤ 0.5
U3C U53C	0.78
U3G C5G G10A C30A C31G U47G C49A C60U G67A	≤ 0.5
U3C G63C U64C	0.631
U3C U13A A14C A42G	≤ 0.5
U3G C30G C62U	≤ 0.5
U3G A15G A21G U26C C29G C30U C49U A57U	≤ 0.5
U3G G48C G67A	0.683
U3G C11U C22A	≤ 0.5
U3G A15G A21U C24U U35C G38A	≤ 0.5
U3G U8C C62A	≤ 0.5
U3G C29A C46U C61G	≤ 0.5
U3G A14U	0.629
U3G A14C	0.773
U3C U19A C22U G23A	≤ 0.5
U3C U64C	1.04
U3C U64A	0.792
U3G C11U A40U	0.529
U3C U32A G41A C46U	≤ 0.5
U3G G50A	0.817
U3G C4G G6C C29A A36C C62U	≤ 0.5
U3C U54C	0.873
U3C U54A	0.676
